We go through 5 compounds from ChEMBL document CHEMBL3351291, “Lajollamycins, nitro group-bearing spiro-β-lactone-γ-lactams obtained from a marine-derived Streptomyces sp” (J Nat Prod, 2014).

Experiment [1] concerns Salmonella enterica. Briefly: Antibacterial activity against Salmonella enterica ATCC 14028. It is filed as functional.
The test system of experiment [2] is A549. Briefly: Cytotoxicity against human A549 cells. The experiment is classed as functional, cell-based.
Experiment [3] in a line: Inhibition of Candida albicans isocitrate lyase using isocitrate substrate. The settings on record: for pIC50: read-out: IC50. A digest of the protocol: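 Recombinant ICL at 2.5 μg/mL in 20 mM sodium phosphate buffer, pH 7.0, with 1.27 mM threo-DL(+)-isocitrate, 3.75 mM MgCl2 and 4.1 mM phenylhydrazine. Reaction started on substrate addition, with or without inhibitor in DMSO (0.5% final). After 30 min at 37 °C, glyoxylate phenylhydrazone was read at 324 nm. Percent inhibition was taken against an inhibitor-free control, with 3-nitropropionic acid as positive control.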

In experiment [4] the test system is Escherichia coli. Briefly: Antibacterial activity against Escherichia coli ATCC 35270. The experiment is classed as functional.
Experiment [5] is described as follows: Cytotoxicity against human SKHEP1 cells. It is filed as functional, cell-based. The settings on record: SK-HEP1.
Experiment [6] has as its system Kocuria rhizophila. In words: Antibacterial activity against Kocuria rhizophila NBRC 12708. It is filed as functional.
Experiment [7] has as its system MDA-MB-231. Briefly: Cytotoxicity against human MDA-MB-231 cells. The experiment is classed as functional, cell-based.
Experiment [8] concerns Candida albicans. In words: Antifungal activity against Candida albicans. It is filed as functional, organism-based.
A short description of experiment [9]: Cytotoxicity against human HCT116 cells. It is filed as functional, cell-based. The settings on record: HCT-116.
The test system of experiment [10] is Staphylococcus aureus. Briefly: Antibacterial activity against Staphylococcus aureus ATCC 6538p. It is filed as functional.
In experiment [11] the test system is Proteus hauseri. In words: Antibacterial activity against Proteus hauseri NBRC 3851. The experiment is classed as functional.
Experiment [12] deals with Aspergillus fumigatus. In words: Antifungal activity against Aspergillus fumigatus. The experiment is classed as functional, organism-based.
The subject of experiment [13] is Bacillus subtilis. Briefly: Antibacterial activity against Bacillus subtilis ATCC 6633. It is filed as functional.
The nature of experiment [14]: Cytotoxicity against human SNU638 cells. The settings on record: SNU-638. It is filed as functional, cell-based.
Experiment [15] has as its system K562. In words: Cytotoxicity against human K562 cells. The experiment is classed as functional, cell-based.

pIC50: −log10 of the molar value. Calls of active or inactive are those of the source. No cut-off for these calls is given here. A value given as a limit tells only on which side of the number the result lay.

Usually MIC stands for the lowest concentration that inhibits growth of the organism. Usually pIC50 stands for the negative decadic logarithm of the IC50, by convention in mol/L. As to `CO[C@@H](C[C@@H](C)[C@@H](O)/C=C/C=C/CNC(=O)C(C)(C)[C@H](O)/C(C)=C/C=C/C=C/C(C)=C(\C)[N+](=O)[O-])[C@]1(O)[C@@H](C)C(=O)N(C)[C@]12C(=O)O[C@@H]2C`, the MIC in experiment [1], in experiment [4], in experiment [6], in [10], in [11] and in experiment [13] was above 128 µg/mL each time. For the same compound, the pIC50 is below 4.00 in [2]; 4.30 in [3]; below 4.00 in experiment [5]; below 4.00 in [7]; below 4.00 in experiment [9]; below 4.00 in [14]. In experiment [15], this compound gave a pIC50 below 4.00. Besides, the outcome in [8] and in [12] was inactive.
For `CO[C@@H](C[C@@H](C)[C@@H](O)/C=C/C=C/CNC(=O)C(C)(C)[C@H](O)\C(C)=C/C=C/C=C/C(C)=C(\C)[N+](=O)[O-])[C@]1(O)[C@@H](C)C(=O)N(C)[C@]12C(=O)O[C@@H]2C`, the MIC in experiment [1], in experiment [4], in experiment [6], in experiment [10], in [11] and in [13] was above 128 µg/mL throughout. For the same compound, the pIC50 was below 4.00 in experiment [2]; 3.92 in experiment [3]; below 4.00 in experiment [5]; below 4.00 in experiment [7]; below 4.00 in experiment [9]; below 4.00 in experiment [14]. Besides, the pIC50 in [15] was below 4.00. Also, the outcome in experiment [8] and in experiment [12] was inactive.
Usually IC50 stands for the concentration at which inhibition is half-maximal. A low value points to greater potency in that assay. For the compound `O=C(O)CC[N+](=O)[O-]`, the IC50 in experiment [3] was 4.2 µg/mL.
For `CO[C@@H](C[C@@H](C)[C@@H](O)/C=C/C=C/CNC(=O)C(C)(C)[C@H](O)/C(C)=C/C=C/C=C/C(C)=C(\C)[N+](=O)[O-])[C@]1(O)[C@@H](C)C(=O)N(C)[C@@]12COC2=O`, the MIC in experiment [1], in [4], in experiment [6], in experiment [10], in experiment [11] and in [13] was above 128 µg/mL throughout. The pIC50 in experiment [2] was below 4.00; in experiment [3], 4.40; in experiment [5] it was below 4.00; in [7] it was below 4.00; in experiment [9] it was below 4.00; in experiment [14] it was below 4.00. This compound also showed a pIC50 in experiment [15] below 4.00. The outcome in experiment [8] and in experiment [12] was inactive.
Consider `COC(CC(C)C(O)/C=C/C=C/CNC(=O)C(C)(C)C(O)\C(C)=C/C=C\C=C\C(C)=C(/C)[N+](=O)[O-])C1(O)C(C)C(=O)N(C)C12C(=O)OC2C` (stereo unspecified) [LAJOLLAMYCIN], for which the MIC in experiment [1], in experiment [4], in experiment [6], in experiment [10], in experiment [11] and in [13] was above 128 µg/mL throughout. The pIC50 was below 4.00 in experiment [2]; 4.38 in [3]; below 4.00 in experiment [5]; below 4.00 in experiment [7]; below 4.00 in experiment [9]; below 4.00 in experiment [14]. The compound further had a pIC50 in experiment [15] below 4.00. Also, the result in [8] and in [12] was inactive.
